Four molecules from PubChem BioAssay AID602231 (The Scripps Research Institute Molecular Screening Center, 2012) can be followed below.

Molecules are shown by their SMILES. Activity calls are given as the source filed them.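 Rule for the calls: active = calcium level giving half maximal force raised by at least 10% versus DMSO, meaning delta pCa50 at or below about -0.041; inactive = the rest.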

The experiment in a line: calcium sensitization of cardiac fiber tension, mechanism study for cardiac RTF sensitizer project, porcine papillary fibers, force transducer (AID 602231). To be noted: Permeabilized pig cardiac fiber, Ca2+-tension pCa50 shift, at 10 µM; delta pCa50: stronger effect = higher value; maximal force change: measured here: effect on maximal fiber tension. The method in brief: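 System: Skinned porcine cardiac papillary muscle fibers; Dosing: single 10 µM compound dose in 0.1% DMSO; Detection: fiber tension measured by force transducer; Read-out basis: pCa50 shift versus DMSO; Also added: free Ca2+ series, pCa 8.0–4.5; Benchmarks: same fiber in 0.1% DMSO alone as reference; Medium: pH 7.0 buffer with Mg-ATP and EGTA.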
Take `CCOC(=O)c1sc(N)c(C#N)c1COC(=O)CNC(=O)c1cc(OC)c(OC)c(OC)c1`: the delta pCa50 is -0.039 (inactive) and the maximal force change was 3.3%.
For the molecule `Cc1cccn2c(=O)c(/C=C3\SC(=S)N(CC(C)C)C3=O)c(NCCCOC(C)C)nc12`, the maximal force change was -9.9% and the delta pCa50 is -0.003 (inactive).
Take `Cc1ccc(/C=C2\Oc3c(ccc(O)c3CN3CCN(CCO)CC3)C2=O)cc1`: the delta pCa50 was -0.027 (inactive) and the maximal force change is -0.5%.
Consider `CCOC(=O)c1cc2n(c1N)-c1ccccc1C2=O`, for which the maximal force change worked out at 2.13% and the delta pCa50 is 0.01 (inactive).
